The target in test [1] is T1, Peroxisome proliferator-activated receptor alpha (Homo sapiens, UniProt Q07869).
T1 sequence (Q07869 whole entry): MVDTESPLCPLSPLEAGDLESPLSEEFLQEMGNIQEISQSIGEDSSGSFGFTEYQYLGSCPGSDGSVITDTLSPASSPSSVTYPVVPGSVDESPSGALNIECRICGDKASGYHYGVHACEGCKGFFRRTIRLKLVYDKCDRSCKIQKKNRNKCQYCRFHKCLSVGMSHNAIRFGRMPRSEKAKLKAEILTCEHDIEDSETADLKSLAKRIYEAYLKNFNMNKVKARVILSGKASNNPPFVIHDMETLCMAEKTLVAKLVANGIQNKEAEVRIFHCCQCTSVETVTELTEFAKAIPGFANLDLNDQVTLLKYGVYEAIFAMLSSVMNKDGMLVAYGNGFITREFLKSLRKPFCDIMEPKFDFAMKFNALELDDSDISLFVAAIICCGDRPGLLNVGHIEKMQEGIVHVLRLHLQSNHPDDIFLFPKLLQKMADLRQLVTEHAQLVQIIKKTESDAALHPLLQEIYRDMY
The experiment in a line: Agonist activity at human PPARalpha expressed in MCF7 cells co-transfected CPTI DR1-type RE after 6 hrs by luciferase reporter gene assay. It counts as functional, cell-based. The essentials:
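Luciferase reporter assay in extracts of MCF-7 cells transiently transfected with a human CPTI DR1-type response element reporter (four copies), plus PPARα, RXRα and NCoR vectors. Cells exposed 6 h to compounds at 10 μM, DMSO as solvent control. Basal and ligand-induced activity recorded.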
On the technique in general: A reporter such as luciferase makes a cellular process visible.

For a further test, the target named is Cannabinoid receptor 1 (Homo sapiens, UniProt P21554). The experiment in a line: Displacement of [3H]-CP55940 from CB1 receptor after 90 mins by liquid scintillation counting. On the technique in general: Loss of bound radioactivity is the signal in a displacement assay; it reports binding, not function.
Test [2] concerns the target Cannabinoid receptor 2 (Homo sapiens) (UniProt P34972). Kind of test: Displacement of [3H]-CP55940 from CB2 receptor after 90 mins by liquid scintillation counting.
The target of test [3] is Cannabinoid receptor 1 (Mus musculus) (UniProt P47746). The experiment in a line: Antagonist activity at CB1 receptor in ICR mouse vas deferens assessed as inhibition of ACEA-stimulated electrically-induced muscle contraction at 10^-6 M. Format: functional, tissue-based. The essentials:
(§1)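 Mouse vas deferens under electrical stimulation. Tissues were preincubated with compound at 10^-6 or 2 × 10^-6 M, then increasing concentrations of the CB1 agonist ACEA were added. Mean ± SEM, n = 6–8.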

Test [4] has as its target T1, Peroxisome proliferator-activated receptor alpha. Kind of test: Agonist activity at human PPARalpha expressed in MCF7 cells co-transfected CPTI DR1-type RE after 16 hrs by luciferase reporter gene assay. Format: functional, cell-based. The essentials: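 Luciferase reporter assay in extracts of MCF-7 cells transiently transfected with a reporter carrying four copies of the human CPTI DR1-type response element, plus PPARα, RXRα and NCoR expression vectors. Cells treated 16 h with compounds at 10 μM, DMSO as solvent control. Mean of at least three experiments with SD; two-tailed paired Student's t-test against solvent.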

Test [5] has as its target Cannabinoid receptor 2 (Mus musculus) (UniProt P47936). Kind of test: Antagonist activity at CB2 receptor in ICR mouse vas deferens assessed as inhibition of JWH-015-stimulated electrically-induced muscle contraction. It counts as functional, tissue-based.
The target in test [6] is Cannabinoid receptor 1 (Mus musculus) (UniProt P47746). Kind of test: Antagonist activity at CB1 receptor in ICR mouse vas deferens assessed as inhibition of ACEA-stimulated electrically-induced muscle contraction at 2 x 10^-6 M. Format: functional, tissue-based. The essentials: as §1
Test [7] has the same target. Kind of test: Agonist activity at CB1 receptor in ICR mouse vas deferens assessed as effect on amplitude of nonstimulated muscle contraction at 10^-7 to 1.8 x 10^-5 M relative to control. Format: functional, tissue-based. The essentials: (§2)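 Mouse vas deferens, electrically stimulated nerve-smooth muscle preparation. Compounds tested at 10^-7 to 1.8 × 10^-5 M for effects on the nonstimulated basal recording and on the amplitude of electrically evoked contractions. Read-out was % inhibition of evoked contraction compared with vehicle.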

Test [8] has the same target. The experiment in a line: Agonist activity at CB1 receptor in ICR mouse vas deferens assessed as inhibition of amplitude of electrically-stimulated muscle contraction at 10^-7 to 1.8 x 10^-5 M relative to control. Format: functional, tissue-based. The essentials:
as §2

The next test relates to Rattus norvegicus. Kind of test: Inhibition of food intake in Wistar rat at 0.03 to 3 mg/kg, ip after 30 to 240 mins. Format: functional, organism-based.

The structures appear in SMILES notation. Calls of active or inactive are those of the source. The calls are words filed in the database; no cut-off is given here.

Cannabinoid receptor 1 (Mus musculus), sequence (P47746 whole entry): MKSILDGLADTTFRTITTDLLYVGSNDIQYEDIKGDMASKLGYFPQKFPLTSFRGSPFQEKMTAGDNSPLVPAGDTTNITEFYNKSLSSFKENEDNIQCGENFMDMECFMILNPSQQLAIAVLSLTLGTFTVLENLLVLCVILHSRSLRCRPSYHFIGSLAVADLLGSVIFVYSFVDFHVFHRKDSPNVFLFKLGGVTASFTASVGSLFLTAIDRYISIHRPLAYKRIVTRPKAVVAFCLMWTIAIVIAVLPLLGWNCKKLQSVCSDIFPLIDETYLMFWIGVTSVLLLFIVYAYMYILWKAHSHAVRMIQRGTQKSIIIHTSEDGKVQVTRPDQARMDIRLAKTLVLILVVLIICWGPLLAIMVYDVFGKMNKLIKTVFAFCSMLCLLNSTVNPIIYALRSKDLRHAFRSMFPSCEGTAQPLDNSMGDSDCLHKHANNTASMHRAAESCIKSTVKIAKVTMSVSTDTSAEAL
Cannabinoid receptor 1, sequence (P21554 whole entry): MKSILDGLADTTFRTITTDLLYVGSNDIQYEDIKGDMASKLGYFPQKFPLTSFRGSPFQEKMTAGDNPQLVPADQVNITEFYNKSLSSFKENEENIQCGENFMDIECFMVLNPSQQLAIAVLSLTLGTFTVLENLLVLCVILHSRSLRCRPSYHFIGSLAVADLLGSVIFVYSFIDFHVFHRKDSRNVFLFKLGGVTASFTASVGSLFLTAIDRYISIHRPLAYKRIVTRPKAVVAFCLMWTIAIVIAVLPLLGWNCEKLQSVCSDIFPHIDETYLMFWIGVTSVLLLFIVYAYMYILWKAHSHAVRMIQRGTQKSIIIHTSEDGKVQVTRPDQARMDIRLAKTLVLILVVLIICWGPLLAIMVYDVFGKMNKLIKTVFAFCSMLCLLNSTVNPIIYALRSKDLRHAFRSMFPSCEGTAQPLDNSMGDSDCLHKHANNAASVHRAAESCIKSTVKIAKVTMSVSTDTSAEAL
Cannabinoid receptor 2 (Mus musculus), sequence (P47936 whole entry): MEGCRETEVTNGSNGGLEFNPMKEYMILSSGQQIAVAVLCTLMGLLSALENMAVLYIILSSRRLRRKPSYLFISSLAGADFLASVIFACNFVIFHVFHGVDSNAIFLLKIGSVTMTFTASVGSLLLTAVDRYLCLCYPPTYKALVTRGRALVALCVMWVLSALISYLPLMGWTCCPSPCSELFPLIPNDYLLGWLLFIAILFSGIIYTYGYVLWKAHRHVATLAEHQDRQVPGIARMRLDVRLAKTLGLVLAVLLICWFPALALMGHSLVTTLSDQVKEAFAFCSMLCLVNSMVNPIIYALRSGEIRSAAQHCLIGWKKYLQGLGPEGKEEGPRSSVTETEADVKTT
Cannabinoid receptor 2 (Homo sapiens), sequence (P34972 whole entry): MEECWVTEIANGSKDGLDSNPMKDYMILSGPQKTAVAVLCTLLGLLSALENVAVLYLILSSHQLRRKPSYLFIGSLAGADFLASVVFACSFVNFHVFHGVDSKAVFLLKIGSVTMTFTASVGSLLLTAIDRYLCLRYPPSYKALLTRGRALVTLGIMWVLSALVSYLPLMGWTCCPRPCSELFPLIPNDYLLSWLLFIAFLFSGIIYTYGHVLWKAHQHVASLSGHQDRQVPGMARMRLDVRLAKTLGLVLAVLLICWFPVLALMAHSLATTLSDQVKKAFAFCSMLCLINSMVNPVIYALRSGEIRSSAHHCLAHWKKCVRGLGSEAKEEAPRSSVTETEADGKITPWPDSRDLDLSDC

With `CCOC(=O)C(C)(C)Oc1ccc(NC(=O)c2nn(-c3ccc(Cl)cc3Cl)c(-c3ccc(Cl)cc3)c2C)cc1`, the EC50 (commonly the concentration giving half of the maximal effect) in test [1] was found to be 1480 nM. Further, at Cannabinoid receptor 1, the Ki (in general, the equilibrium dissociation constant of an inhibitor or competing ligand from its target) was 109 nM. Also, the result in test [2] was inactive.
For the compound `Cc1c(C(=O)NN2CCCCC2)nn(-c2ccc(Cl)cc2Cl)c1-c1ccc(I)cc1`, in test [3], the inhibition (in general, the relative decrease from the control value, in per cent) was “Active”.
Consider `Cc1c(C(=O)Nc2cccc(O)c2)nn(-c2ccc(Cl)cc2Cl)c1-c1ccc(Cl)cc1`, for which the EC50 in test [1] came out at 887 nM; in test [4] it was 989 nM. On Cannabinoid receptor 1, this compound registered a Ki of 52 nM.
Consider `CCCCCCCC/C=C\CCCCCCCC(=O)NCCO` [OLEOYLETHANOLAMIDE], for which the EC50 in [1] came out at 185 nM; in [4] it was 152 nM.
For the compound `Cc1c(C(=O)Nc2ccc(O)cc2)nn(-c2ccc(Cl)cc2Cl)c1-c1ccc(Cl)cc1`, the outcome in [5], in [3] and in test [6] was Active. In [1], the EC50 stood at 971 nM. On Cannabinoid receptor 1, this compound came in with a Ki of 4.6 nM. Moreover, the result in [7] was inactive. Also, the inhibition in [8] was under 10%. Also, the inhibition result with Rattus norvegicus is “inactive”.
`CCOC(=O)C(C)(C)Oc1cccc(NC(=O)c2nn(-c3ccc(Cl)cc3Cl)c(-c3ccc(Cl)cc3)c2C)c1`: the outcome in [5] and in test [7] was inactive. For the same compound, the EC50 was found to be 856 nM in test [1] and 743 nM in test [4]. The result in test [3] and in test [6] was Active. The same compound had a Ki at Cannabinoid receptor 1 of 65 nM. Besides, the inhibition in test [8] is under 10%. In addition, the inhibition result in the test with Rattus norvegicus is “inactive”.

These data come from ChEMBL document CHEMBL2021878, “Discovery of Potent Dual PPARα Agonists/CB1 Ligands” (ACS Med Chem Lett, 2011).
